Source: BindingDB's records for doi:10.1016/j.ejmech.2010.04.038 (B.V. Patel Pharmaceutical Education and Research …, 2010)

What follows are molecules tested against Transcription factor Jun (Homo sapiens, UniProt P05412) (assay: Inhibition of AP1 expressed in HEK293 cells assessed as inhibition of PMA-induced transcriptional activation treated 24 hrs before PMA challenge by luciferase reporter gene assay).
How it was run: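 Six-point dose response […] and rising in ½-log steps, screened as in the primary reporter assay. IC50 calculated from the dose-response data.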

Transcription factor Jun, sequence (P05412 whole entry): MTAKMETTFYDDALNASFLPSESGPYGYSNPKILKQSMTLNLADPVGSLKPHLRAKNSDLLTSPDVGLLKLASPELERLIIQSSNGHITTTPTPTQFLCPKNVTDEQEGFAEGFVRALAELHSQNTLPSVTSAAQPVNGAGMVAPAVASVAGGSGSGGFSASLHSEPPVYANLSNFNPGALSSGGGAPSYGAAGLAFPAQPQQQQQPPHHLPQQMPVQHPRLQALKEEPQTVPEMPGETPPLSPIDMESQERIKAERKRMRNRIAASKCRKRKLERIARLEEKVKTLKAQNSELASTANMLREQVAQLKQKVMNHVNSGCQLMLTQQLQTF

Q: With `COc1ccc(-n2c(-c3sc(Nc4ccc(Cl)cc4)nc3-c3ccccc3)nc3ccccc3c2=O)cc1` [2-[2-(4-Chloro-phenylamino)-4-phenyl-thiazol-5-yl]-3-(4-methoxy-phenyl)-3H quinazolin-4-one] as the molecule, how does the IC50 read?
A: 14 µM

Q: Which IC50 does the source give for `CNc1nc(-c2ccccc2)c(-c2nc3ccccc3c(=O)n2-c2ccc(Cl)cc2)s1` [3-(4-Chloro-phenyl)-2-(2-methylamino-4-phenyl-thiazol-5-yl)-3H-quinazolin-4-one] here?
A: > 500 µM

Q: For `CNc1nc(C)c(-c2nc3ccccc3c(=O)n2-c2ccc(Cl)cc2)s1` [3-(4-Chloro-phenyl)-2-(4-methyl-2-methylamino-thiazol-5-yl)-3H-quinazolin-4-one], which IC50 is on record?
A: 3 µM

Q: With `O=c1c2ccccc2nc(-c2sc(Nc3ccc(Cl)cc3)nc2-c2ccccc2)n1-c1ccc(Cl)cc1` [3-(4-Chloro-phenyl)-2-[2-(4-chloro-phenylamino)-4-phenyl-thiazol-5-yl]-3H-quinazolin-4-one] as the molecule, how does the IC50 read?
A: 4.3 µM

Q: How did the IC50 turn out when `CCOC(=O)Nc1nc(-c2ccccc2)c(-c2nc3ccccc3c(=O)n2-c2ccccc2)s1` [[5-(4-Oxo-3-phenyl-3,4-dihydro-quinazolin-2-yl)-4-phenylthiazol-2-yl]-carbamic acid ethyl ester] was run?
A: 5.7 µM

Q: How did the IC50 turn out when `CCOC(=O)Nc1nc(C)c(-c2nc3ccccc3c(=O)n2-c2ccc(Cl)cc2)s1` [{5-[3-(4-Chloro-phenyl)-4-oxo-3,4-dihydro-quinazolin-2-yl]-4-methyl-thiazol-2-yl}-carbamic acid ethyl ester] was run?
A: 10 µM
